Source: paper PMC4410353 (Journal of nuclear medicine : official publication, Society …, 2009)

Test: 3-T MRI of gadofluorine M uptake in atherosclerotic-like lesions
Format: in vivo, rabbit
Conditions: T1-weighted MRI 1 h after i.v. 0.5 μmol/kg
Outline: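 Rabbits had right femoral artery injury by air desiccation, then balloon angioplasty. The contralateral uninjured femoral artery served as control. Rabbits were imaged at 4–6 wk post-desiccation (n = 9), 3 wk post-angioplasty (n = 6) and 4 wk later (n = 4). 3-T T1-weighted turbo-spin-echo imaging (TR/TE 600/12 ms) was run 1 h after i.v. non-receptor-specific plaque-targeting contrast agent.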

## CC(C(=O)NCC(=O)NCCCC[C@H](NC(=O)CO[C@H]1O[C@H](CO)[C@@H](O)[C@H](O)[C@@H]1O)C(=O)N1CCN(S(=O)(=O)C(F)(F)C(F)(F)C(F)(F)C(F)(F)C(F)(F)C(F)(F)C(F)(F)C(F)(F)F)CC1)N1CCN(CC(=O)O)CCN(CC(=O)O)CCN(CC(=O)O)CC1 (some centres unmarked) [gadofluorine M]
  MRI uptake in control arteries: no gadofluorine M uptake
All rabbits at all TPs
  MRI signal / uptake in injured vessels: increased signal
